# Assay outcomes from PubChem.
# PP1 inh: PP1-alpha phosphatase inhibitors, primary screen, counter-screen for PP5 inhibitor project, biochemical, fluorescence, OMFP substrate, single point | AID 2235, 2010 | inhibition, % at 6.7 µM | purified PP1alpha | 320,000 tested, 0.9% active | Serine/threonine-protein phosphatase PP1-alpha catalytic subunit (Homo sapiens), P62136;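 active means inhibition above the mean inhibition of all tested compounds plus 3 SD, computed separately for each screening campaign, cut at about 15% in these data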
# Target sequence (P62136 whole entry, looked up): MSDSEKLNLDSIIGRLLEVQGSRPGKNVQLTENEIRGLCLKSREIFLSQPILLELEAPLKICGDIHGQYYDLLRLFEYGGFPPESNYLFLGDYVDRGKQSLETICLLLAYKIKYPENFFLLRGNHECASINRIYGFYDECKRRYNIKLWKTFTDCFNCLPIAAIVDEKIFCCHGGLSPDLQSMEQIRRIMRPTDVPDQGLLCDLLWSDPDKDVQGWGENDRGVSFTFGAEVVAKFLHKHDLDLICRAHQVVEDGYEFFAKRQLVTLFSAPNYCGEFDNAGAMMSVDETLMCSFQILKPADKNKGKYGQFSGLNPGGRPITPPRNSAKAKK
# TPT1 inhibitor: Candida albicans TPT1 enzyme inhibitors, primary screen, biochemical, fluorescence polarization; tRNA 2'-phosphotransferase TPT1 (Candida albicans SC5314); recombinant caTPT1, FP RNA substrate dephosphorylation; inhibition, % at 5 µM; 300,000 tested, 0.81% active; AID 1962, 2009;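 active means inhibition above the mean of all tested compounds plus 3 SD, set per screening campaign, cut at about 24% in these data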;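 further: plate controls were DMSO alone for no effect and ferristatin control at 100 nM for full effect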
# Rpn11 inh: Rpn11 (PSMD14) deubiquitinase inhibitors, primary screen, biochemical, fluorescence polarization, uHTS. inhibition, % at 20 µM. 360,000 tested, 0.59% active. human 26S proteasome, Ub4-pepOG fluorescence polarization; 20S core pre-blocked with epoxomicin;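 active means inhibition at 20 µM, scaled to each plate's controls, above about 33%, limit read from the data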
# HNF4A DNA FP: change in binding of human HNF4A to DNA, primary screen, biochemical, fluorescence polarization, FITC-DNA; Hepatocyte nuclear factor 4-alpha (Homo sapiens), P41235; 1 h; activity change, % at 10 µM; 360,000 tested, 0.3% active; AID 1224865, 2016; in the data active means activity change above about 30%, passing the limit was not always enough
# CSN deneddyl inh: inhibitors of CSN-mediated cullin deneddylation, primary screen, biochemical, fluorescence polarization, uHTS; COP9 signalosome complex subunit 5 (Homo sapiens), Q92905; Purified CSN, SCF-Nedd8-OG deneddylation; inhibition, % at 12.5 µM; 360,000 tested, 0.38% active; AID 651999, 2013;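 active means pattern-corrected inhibition above about 35%, with an unprinted fluorescence ratio check between 0.5 and 1.5, limit read from the data, passing the limit was not always enough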;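 further: 0% = enzyme with substrate and 100% = substrate without enzyme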
#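 Detection – fluorescence polarization · System – HEK293T-derived human Csn5 enzyme · Controls – substrate-only high control, full reaction low control · Timing – 90 min, room temperature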
# NadD block: inhibitors of S. aureus NadD, primary screen, biochemical, colorimetric, uHTS | inhibition, % at 20 µM | AID 602399, 2012 | Nicotinate-nucleotide adenylyltransferase NadD (Staphylococcus aureus N315) | purified NadD enzyme, colorimetric absorbance read-out | 360,000 tested, 0.78% active; in the data active means inhibition above about 26%
# PP1 inh confirm: PP1 phosphatase inhibitors, confirmation, biochemical, fluorescence, OMFP substrate, triplicate. AID 2358, 2010. purified PP1alpha. 1,900 tested, 52% active. shares compounds with PP1 inh. inhibition, % at 6.7 µM;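 active means mean PP1 inhibition above a set limit taken from the earlier primary screen, cut at about 15% in these data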
# PP5 counter: PP5 phosphatase inhibition by PP1 hits, confirmation, counter-screen for PP1 inhibitor project, biochemical, fluorescence, triplicate | shares compounds with PP1 inh | inhibition, % at 6.7 µM | purified PP5c, OMFP fluorescence | 1,900 tested, 4% active | AID 2360, 2010;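 active means mean PP5 inhibition over triplicate wells above about 9.5% taken from the earlier PP1 screen, limit read from the data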
# The depositor's hits bear a star; · = not tested or not shown. This is a sample that favours compounds with a hit; in the whole collection about 2.7% have one here.
SMILES,PP1 inh,TPT1 inhibitor,Rpn11 inh,HNF4A DNA FP,CSN deneddyl inh,NadD block,PP1 inh confirm,PP5 counter
Cc1cc(C)n(-c2nc(Nc3ccccc3C(F)(F)F)nc(-n3nc(C)cc3C)n2)n1,30*,0,1,2,6,13,17*,2
COc1ccc(N(C(=O)c2snc(C(N)=O)c2N)C(C(=O)NC2CCCC2)c2cc(OC)ccc2OC)cc1 (centres undefined),5,-1,6,-1,3,-1,·,·
CCOc1cc(/C=N/N=C(/N)c2nonc2N)cc(Br)c1OCc1ccc(Cl)cc1,18*,-3,-3,2,1,13,15,-4
Cc1cc(-c2csc(N)n2)c(C)n1CCc1ccccc1,21*,2,-9,8,6,30,20*,-1
O=C(CCNc1ccc(Cc2ccncc2)cc1)c1ccc([N+](=O)[O-])cc1,18*,4,0,3,4,3,5,-1
CCCCN(C)CCNC(=O)c1cc2c(-c3cccc(OC)c3)nn(C)c2s1,-3,0,-8,-2,4,-13,·,·
Cc1ccc2c(CN3CCN(c4ccccc4F)CC3)cc(=O)oc2c1,·,·,6,1,-3,-3,·,·
CCOC(=O)N1CCN(C(=O)CCCCCn2c(=S)[nH]c3cc4c(cc3c2=O)OCO4)CC1,-1,3,-4,4,6,-3,·,·
Cc1cccc(NC(=O)Cn2c(O)c(N=NC(=O)c3ccccc3O)c3ccccc32)c1,35*,-7,-1,-9,-1,35*,27*,-1
COc1ccc(-n2c(Cn3c(=O)sc4ccccc43)nnc2SCC(=O)N2CCCC2)cc1,38*,-3,-4,6,-4,4,-5,-6
Cc1[nH]n2c(=O)cc(C(C)(C)C)nc2c1-c1ccccc1,24*,-1,-2,1,5,5,18*,-1
CCn1c(=O)c(C(=O)NNC(=O)c2ccccc2Cl)c(O)c2ccccc21,19*,-2,6,-1,1,12,14,-2
Cc1ccc(N2C(=O)[C@@H]3[C@H](C2=O)[C@H]2C=CC=NN2[C@@H]3C(=O)Nc2ccc(Cl)cc2)cc1,11,4,-1,0,-1,3,·,·
COc1cc2c(cc1OC)-c1cc3ccc(OC)c(OC)c3c[n+]1CC2,1,1,0,-1,-2,2,·,·
C=CCOC(=O)C(=O)/C=C/c1ccc2c(c1)Cc1ccccc1-2,21*,-1,10,1,1,4,18*,0
Cc1ccc(CN2C(=O)N/C(=C/c3ccc(-c4ccc(C(=O)O)cc4)o3)C2=O)cc1,-5,4,7,-4,12,12,·,·
O=C(O)c1nc(-c2ccccc2)n(-c2ccc(Cl)cc2)n1,18*,-2,2,-3,-3,3,18*,-6
CCCCCCCCCCCC1=C(O)C(=O)C=C(O)C1=O,46*,-2,12,-31,3,37*,35*,-7
CCOC(=O)N1CCN(S(=O)(=O)c2ccc(C(=O)Nc3nnc(C4CC4)o3)cc2)CC1,14,0,-1,2,-9,4,·,·
Cc1cc(N2C(=O)C(O)=C(C(=O)c3ccc(C)o3)C2c2ccc([N+](=O)[O-])cc2)no1 (centres undefined),18*,-1,-2,2,-6,17,14,0
CC(CNC(=O)CCCn1c(=O)c2cccn2c2cccnc21)c1ccccc1 (centres undefined),·,·,0,-3,5,-6,·,·
COc1cc(/C=N/n2c(C)nc3ccccc3c2=O)cc(OC)c1O,-5,-5,1,2,2,-2,·,·
O=C(CCCCCn1c(=S)[nH]c2ccc(Br)cc2c1=O)NCC1CCCO1 (centres undefined),-1,0,0,-2,-2,4,·,·
O=C(CSc1nnc(CNc2ccccc2)o1)N1CCc2ccccc21,-4,-3,-3,4,2,6,·,·
CCC(=O)N1N=C(c2cccs2)CC1c1ccc(C)cc1 (centres undefined),0,0,-2,7,-1,-3,·,·
SMILES,PP1 inh,TPT1 inhibitor,Rpn11 inh,HNF4A DNA FP,CSN deneddyl inh,NadD block,PP1 inh confirm,PP5 counter
Cc1cccc(CN2CCN(C3CN(C4CCCCC4)S(=O)(=O)C3)CC2)c1 (centres undefined),·,·,-7,-2,1,-5,·,·
CC(C)CNC(=O)C1(C)CCCCCN1C(=O)c1cc(C#N)cs1 (centres undefined),·,·,2,-1,0,-1,·,·
Cc1ccn2c(Nc3ccc4c(c3)OCO4)c(-c3ccccn3)nc2c1,28*,-7,18,-1,-4,9,47*,-2
CCCCCCCC(=O)Nc1cc(C(=O)NCCC)ccc1N1CCC2(CC1)CC(c1cccc(Br)c1)=NO2,2,-2,7,12,-5,10,·,·
CCCCCCN(C(=O)CCCCCN1C(=O)NC(c2cccc([N+](=O)[O-])c2)C(C(=O)OCc2ccccc2)=C1C)C(C(=O)NCCCC)c1ccc(OCC(=O)OC)c(C(=O)OC)c1 (centres undefined),36*,1,·,·,·,·,37*,5
CCCCCCN1C(=O)C(O)=C(C(C)=O)C1c1ccc(Cl)cc1 (centres undefined),23*,3,1,-1,-1,17,18*,2
Cc1ccc(N2CC(C(=O)OCC(=O)NNC(=O)c3ccccc3)CC2=O)cc1 (centres undefined),35*,2,5,1,0,-5,-3,-3
COc1ccccc1/C=C/c1ccc2cccc(O)c2n1,23*,3,-2,-2,-1,20,15,-1
CCOc1ccc(S(=O)(=O)NCCCN2CCOCC2)cc1,23*,-2,-4,1,4,3,-4,-7
c1ccc(CN=C2NN=C(c3ccccc3)CS2)cc1,2,5,8,-1,3,9,·,·
COc1ccc(-n2nc(C(=O)O)cc2-c2ccccc2)cc1,26*,-3,2,-3,3,0,24*,-5
CCOC(=O)C1=C(C)NC(=S)NC1C (centres undefined),-1,0,0,-3,3,-2,·,·
